pIC50: −log10 of the molar value. Entries after “also recorded” stand apart in the source; their conditions may differ.
Key:
capsaicin-induced flare [1] = assay: Block of topical capsaicin-induced flare in rats; type: in vivo, Sprague Dawley rats
[2] = Urinary excretion and renal clearance; type: in vivo, healthy men
Summary of the method: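 Samples were assayed by LC-MS/MS over 5–1000 ng/mL (LLOQ 5 ng/mL). Excreted amount = urine volume × concentration, % of dose = Ae/dose × 100, and renal clearance = Ae/AUC.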

[3] = system: naïve and UVB-sensitized skin; assay: Sensory testing part 2 on naïve and UVB-sensitized skin; type: in vivo, healthy men
Summary of the method: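 In the part 2 crossover (oral 10 or 50 mg, or placebo), minimal erythema dose was first found with graded UVB on the lower back. Three times that dose was then given to the volar forearm. Warm detection, heat pain detection, heat pain tolerance, mechanical pain threshold and allodynia were tested on UVB-treated and naïve skin. Times were predose, 4, 8, 24, 72, 120 and 144 h, and follow-up, to a 52 °C maximum.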

capsaicin-induced flare [4] = assay: Capsaicin-induced flare area and intensity in humans; type: in vivo, healthy men
Summary of the method: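 Part 2 was a double-blind, 3-way crossover of single oral test compound (10 or 50 mg) or placebo tablets after an overnight fast. Capsaicin cream (0.075% w/w) stayed on the forearm for 30 min. Laser Doppler scans were taken before and after, at predose, 4 h and 144 h postdose. Flare area counted pixels with flux above the 95th percentile (mean + 2 SD) of baseline. Intensity was taken as relative flux.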

human TRPV1 receptors = details: cited from earlier work
[5] = system: carrageenan-evoked thermal hyperalgesia; details: cited from earlier work
[6] = system: complete Freund's adjuvant–evoked thermal hyperalgesia; details: rat; cited from earlier work

## CC(C)(O)c1ccccc1-c1ccc2[nH]c(/C=C/c3ccc(C(F)(F)F)cc3)nc2c1 [JNJ-39439335, trans-2-(2-{2-[2-(4-Trifluoromethyl-phenyl)-vinyl]-1H-benzimidazol-5-yl}-phenyl)-propan-2-ol]
capsaicin-induced flare [1]; pretreatment 0.3–30 mg/kg, p.o.
  Capsaicin-induced flare: blocked the capsaicin-induced flare in a dose-dependent fashion
capsaicin-induced flare [1]; rat, data not shown
  Estimated plasma exposure associated with ED50: 0.0676 ± 0.0449 mg/L
capsaicin-induced flare [1]; rat, single oral dose of 10 mg/kg
  Flare response induced by 1000 μg topical capsaicin: completely blocked
[2]; in vivo
  Renal clearance: negligible
[2]; lower limit of quantification 5 ng/mL
  Concentrations in urine: below the quantification limit
[3]; naïve and UVB-sensitized skin, 10 and 50 mg
  HPD threshold, HPT, and warm detection threshold: dose-dependent increase
[3]; naïve skin or UVB-sensitized skin
  Mechanical pain detection threshold: no clear treatment or dose-related effects
[3]; warm detection threshold
  Plasma concentration at which most participants detected warmth before 52°C: < 200 ng/mL
capsaicin-induced flare [4]; 4-hour postdose
  Plasma concentration giving maximum effect on flare area and flare intensity: ≥ 90 ng/mL
capsaicin-induced flare [4]; 144-hour postdose
  Plasma concentration giving maximum effect on flare area and flare intensity: > 5 ng/mL
capsaicin-induced flare [4]; part 2, 10 and 50 mg, 4- and 144-hour postdose
  Capsaicin-induced flare intensity and flare area: dose-related reduction
capsaicin-induced flare [4]; part 2, 50-mg dose, 144 hours postdose
  Capsaicin-induced flare area and flare intensity: complete blocking; also recorded: completely blocked
Human TRPV1 receptors
  pIC50: 8.33
[5]; rat carrageenan model of inflammatory pain
  Near maximally effective plasma concentration at the ED80: 0.009 mg/L
[5]; rat
  Carrageenan-evoked thermal hyperalgesia: significantly attenuated
[6]
  Complete Freund's adjuvant–evoked thermal hyperalgesia: significantly attenuated

— publication PMC5741288 (Pain Reports, 2016)
